Key:
Format in all cases: functional
[1] = Growth inhibition of human HCT15 cells after 48 hrs by sulforhodamine B assay; details: HCT-15, 48 h
How it was run: (§1)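 NCI-60 panel screen by SRB assay (Rubinstein method). Percentage growth taken from optical density of SRB colour, read before and 48 hrs after exposure to compound or vehicle control. All analogues first screened at 10^-5 M. Analogues giving 60% growth inhibition at that level in at least eight lines then went to a five-concentration dose-response study.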

[2] = Growth inhibition of human IGROV1 cells after 48 hrs by sulforhodamine B assay; details: IGROV-1, 48 h; how it was run: as §1
[3] = Growth inhibition of human PC3 cells after 48 hrs by sulforhodamine B assay; details: PC-3, 48 h; how it was run: as §1
[4] = Growth inhibition of human HCC2998 cells after 48 hrs by sulforhodamine B assay; details: HCC 2998, 48 h; how it was run: as §1
[5] = test system: MDA-MB-231; assay: Growth inhibition of human MDA-MB-231 cells after 48 hrs by sulforhodamine B assay; details: MDA-MB-231, 48 h; how it was run: as §1
[6] = Growth inhibition of human SF268 cells after 48 hrs by sulforhodamine B assay; details: SF-268, 48 h; how it was run: as §1
[7] = test system: SK-MEL-2; assay: Growth inhibition of human SK-MEL-2 cells after 48 hrs by sulforhodamine B assay; details: SK-MEL-2, 48 h; how it was run: as §1
[8] = Growth inhibition of human MOLT4 cells after 48 hrs by sulforhodamine B assay; details: MOLT-4, 48 h; how it was run: as §1
[9] = test system: NCI-H23; assay: Growth inhibition of human NCI-H23 cells after 48 hrs by sulforhodamine B assay; details: NCI-H23, 48 h; how it was run: as §1
[10] = test system: ACHN; assay: Growth inhibition of human ACHN cells after 48 hrs by sulforhodamine B assay; how it was run: as §1
[11] = test system: SR; assay: Growth inhibition of human SR cells after 48 hrs by sulforhodamine B assay; how it was run: as §1
[12] = Growth inhibition of human NCI-ADR-RES cells after 48 hrs by sulforhodamine B assay; how it was run: as §1
[13] = test system: CAKI-1; assay: Growth inhibition of human CAKI-1 cells after 48 hrs by sulforhodamine B assay; details: CAKI-1, 48 h; how it was run: as §1
[14] = test system: NCI-H460; assay: Growth inhibition of human NCI-H460 cells after 48 hrs by sulforhodamine B assay; details: NCI-H460, 48 h; how it was run: as §1
[15] = test system: MCF7; assay: Growth inhibition of human MCF7 cells after 48 hrs by sulforhodamine B assay; details: MCF7, 48 h; how it was run: as §1
[16] = Growth inhibition of human RPMI8226 cells after 48 hrs by sulforhodamine B assay; details: RPMI-8226, 48 h; how it was run: as §1
[17] = Growth inhibition of human SNB75 cells after 48 hrs by sulforhodamine B assay; details: SNB-75, 48 h; how it was run: as §1
[18] = Growth inhibition of human DU145 cells after 48 hrs by sulforhodamine B assay; details: DU-145, 48 h; how it was run: as §1
[19] = test system: 786-0; assay: Growth inhibition of human 786-0 cells after 48 hrs by sulforhodamine B assay; details: 786-0, 48 h; how it was run: as §1
[20] = test system: A498; assay: Growth inhibition of human A498 cells after 48 hrs by sulforhodamine B assay; details: A498, 48 h
How it was run: (§2)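 NCI-60 sulforhodamine B screen. Compounds were first tested at a single dose of 10⁻⁵ M; hits, defined as ≥60% growth inhibition in at least eight lines, went on to a five-concentration dose–response. SRB optical density was read before and 48 h after exposure to compound or vehicle. Percentage growth was calculated from OD.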

[21] = Growth inhibition of human HL-60(TB) cells after 48 hrs by sulforhodamine B assay; details: HL-60, 48 h; how it was run: as §1
[22] = Growth inhibition of human SKOV3 cells after 48 hrs by sulforhodamine B assay; details: SK-OV-3, 48 h; how it was run: as §1
[23] = test system: CCRF-CEM; assay: Growth inhibition of human CCRF-CEM cells after 48 hrs by sulforhodamine B assay; how it was run: as §1
[24] = test system: HT-29; assay: Growth inhibition of human HT-29 cells after 48 hrs by sulforhodamine B assay; details: HT-29, 48 h; how it was run: as §1
[25] = test system: U-251; assay: Growth inhibition of human U251 cells after 48 hrs by sulforhodamine B assay; details: U-251, 48 h; how it was run: as §1
[26] = Growth inhibition of human LOXIMVI cells after 48 hrs by sulforhodamine B assay; details: LOX IMVI; how it was run: as §1
[27] = Growth inhibition of human COLO205 cells after 48 hrs by sulforhodamine B assay; details: COLO 205, 48 h; how it was run: as §1
[28] = test system: A549; assay: Growth inhibition of human A549/ATCC cells after 48 hrs by sulforhodamine B assay; details: A549, 48 h; how it was run: as §1
[29] = test system: K562; assay: Growth inhibition of human K562 cells after 48 hrs by sulforhodamine B assay; details: K562, 48 h; how it was run: as §1
[30] = test system: MDA-MB-468; assay: Growth inhibition of human MDA-MB-468 cells after 48 hrs by sulforhodamine B assay; details: MDA-MB-468, 48 h; how it was run: as §1
[31] = Growth inhibition of human UO31 cells after 48 hrs by sulforhodamine B assay; details: UO-31, 48 h; how it was run: as §1
[32] = Growth inhibition of human SW620 cells after 48 hrs by sulforhodamine B assay; details: SW-620, 48 h; how it was run: as §1
[33] = test system: KM12; assay: Growth inhibition of human KM12 cells after 48 hrs by sulforhodamine B assay; details: KM12, 48 h; how it was run: as §1
[34] = test system: MDA-MB-435; assay: Growth inhibition of human MDA-MB-435 cells after 48 hrs by sulforhodamine B assay; details: MDA-MB-435, 48 h; how it was run: as §2
[35] = Growth inhibition of human SF295 cells after 48 hrs by sulforhodamine B assay; details: SF-295, 48 h; how it was run: as §1
[36] = Growth inhibition of human OVCAR3 cells after 48 hrs by sulforhodamine B assay; details: OVCAR-3, 48 h; how it was run: as §2
[37] = Growth inhibition of human HOP62 cells after 48 hrs by sulforhodamine B assay; details: HOP-62, 48 h; how it was run: as §1
[38] = read-out: LD50 (the source's name)

COc1cc(-c2n[nH]nc2-c2ccc3c(c2)OCO3)cc(OC)c1OC
GI50 [1]: 130 nM | CC50 [1, 38]: > 100000 nM | GI50 [2]: > 100000 nM | CC50 [2, 38]: > 100000 nM | GI50 [3]: 260 nM | CC50 [3, 38]: > 100000 nM | GI50 [4]: > 100000 nM | CC50 [4, 38]: > 100000 nM | GI50 [5]: 530 nM | CC50 [5, 38]: > 100000 nM | GI50 [6]: > 100000 nM | CC50 [6, 38]: > 100000 nM | GI50 [7]: 20 nM | CC50 [7, 38]: > 100000 nM | GI50 [8]: 570 nM | CC50 [8, 38]: > 100000 nM | GI50 [9]: 770 nM | LC50 (concentration giving 50% cell kill) ([9]; read-out: LD50): > 100000 nM | GI50 [10]: 710 nM | CC50 [10, 38]: > 100000 nM | GI50 [11]: 40 nM | LC50 (concentration giving 50% net cell kill) ([11]; read-out: LD50): > 100000 nM | GI50 [12]: 80 nM | CC50 [12, 38]: > 100000 nM | GI50 [13]: 320 nM | CC50 [13, 38]: > 100000 nM | GI50 [14]: 340 nM | CC50 [14, 38]: > 100000 nM | GI50 [15]: 80 nM | CC50 [15, 38]: > 100000 nM | GI50 [16]: 330 nM | CC50 [16, 38]: > 100000 nM | GI50 [17]: 80 nM | CC50 [17, 38]: > 100000 nM | GI50 [18]: 350 nM | CC50 [18, 38]: > 100000 nM | GI50 [19]: 620 nM | LC50 (concentration killing 50% of cells) ([19]; read-out: LD50): > 100000 nM | GI50 [20]: 340 nM | LC50 (50% net cell kill) ([20]; read-out: LD50): > 100000 nM | GI50 [21]: 200 nM | CC50 [21, 38]: > 100000 nM | GI50 [22]: 490 nM | LC50 (concentration killing 50% of cells) ([22]; read-out: LD50): > 100000 nM | GI50 [23]: 280 nM | LC50 (concentration killing 50% of cells) ([23]; read-out: LD50): > 100000 nM | GI50 [24]: 390 nM | LC50 (concentration killing 50% of cells) ([24]; read-out: LD50): > 100000 nM | GI50 [25]: 300 nM | CC50 [25, 38]: > 100000 nM | GI50 [26]: 550 nM | CC50 [26, 38]: > 100000 nM | GI50 [27]: 310 nM | CC50 [27, 38]: > 100000 nM | GI50 [28]: 290 nM | CC50 [28, 38]: > 100000 nM | GI50 [29]: 50 nM | CC50 [29, 38]: > 100000 nM | GI50 [30]: 230 nM | CC50 [30, 38]: > 100000 nM | GI50 [31]: 660 nM | LC50 (concentration killing 50% of cells) ([31]; read-out: LD50): > 100000 nM | GI50 [32]: 110 nM | LD50 (concentration killing 50% of cells) [32]: > 100 µM | GI50 [33]: 70 nM | LC50 (concentration killing 50% of cells) ([33]; read-out: LD50): > 100000 nM | GI50 [34]: 90 nM | LC50 (concentration killing 50% of cells) ([34]; read-out: LD50): > 100000 nM | GI50 [35]: 100 nM | CC50 [35, 38]: > 100000 nM | GI50 [36]: 430 nM | LC50 (concentration giving 50% net cell kill) ([36]; read-out: LD50): > 100000 nM | GI50 [37]: 340 nM | LC50 (concentration killing 50% of cells) ([37]; read-out: LD50): > 100000 nM
